The source of these data is paper PMC6432617 (Chemical Science, 2019).

A short description of series [1]: Photophysical study: fluorescence spectra and quantum yields. The format is physicochemical. The settings on record: for solvatochromism Δmaxλem: various solvents, 50 μM.
The subject of series [2] is zebrafish larvae. In words: Chalcone 18 alone in 72 hpf larvae, confocal imaging. The format is in vivo, zebrafish (Danio rerio).
A further series relates to chemokine CXCL12a. To be noted: 10 μM, zebrafish model ref [56]; cited from earlier work.
Another series concerns neutrophil granules. To be noted: ref column Ref. of Table 1 ([5], [8], [9], [42], [60], [61], [65], [75]–[93]); cited from earlier work.
The test system of series [3] is zebrafish neutrophil granules. Nature of the series: HAB labeling of live zebrafish embryos and larvae, confocal imaging. The class given is in vivo, zebrafish (Danio rerio). An outline of the steps: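 Wild-type AB or transgenic embryos/larvae (24 hpf to 6 dpf, 28.5 °C staging) were incubated 1 h in the dark at room temperature with probe at 10 μM in Volvic water, from a 10 mM DMSO stock; controls got 0.1% DMSO. For equilibrium imaging, larvae were anaesthetised (tricaine) and mounted in 1% low-melt agarose with probe. For diffusion imaging, larvae were washed and mounted probe-free. Confocal imaging was done at 23–26 °C: excitation 488 nm, emission 550–650 nm.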

Series [4] in a line: pKa prediction with ACD software. The settings on record: from predicted pKa 3.97.
Another series has as its system myeloperoxidase. Nature of the series: HAB labeling in myeloperoxidase knock-out. The format is in vivo, zebrafish (Danio rerio). The settings on record: spotless mutant strain, equilibrium conditions.
Another series has as its system Caenorhabditis elegans. In words: HAB labeling of live Caenorhabditis elegans. The settings on record: in vivo.
The target of series [5] is bovine serum albumin (BSA) (Bos taurus, UniProt P02769). Nature of the series: Protein-dependent fluorogenesis: titration of HAB with BSA in TRIS buffer. The format is binding. The procedure, abridged: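 Probe at 50 μM in Tris buffer (Tris·HCl 10 mM, pH 7.0, NaCl 100 mM, MgCl2 5 mM) was titrated with BSA. Emission spectra were recorded at 360 nm excitation over 0–1 mg mL−1 BSA and at 420 nm excitation over 1–10 mg mL−1. Fluorescence turn-on was taken at 420 nm excitation with 10 mg ml−1 BSA.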
Sequence of bovine serum albumin (BSA) (P02769 25-607): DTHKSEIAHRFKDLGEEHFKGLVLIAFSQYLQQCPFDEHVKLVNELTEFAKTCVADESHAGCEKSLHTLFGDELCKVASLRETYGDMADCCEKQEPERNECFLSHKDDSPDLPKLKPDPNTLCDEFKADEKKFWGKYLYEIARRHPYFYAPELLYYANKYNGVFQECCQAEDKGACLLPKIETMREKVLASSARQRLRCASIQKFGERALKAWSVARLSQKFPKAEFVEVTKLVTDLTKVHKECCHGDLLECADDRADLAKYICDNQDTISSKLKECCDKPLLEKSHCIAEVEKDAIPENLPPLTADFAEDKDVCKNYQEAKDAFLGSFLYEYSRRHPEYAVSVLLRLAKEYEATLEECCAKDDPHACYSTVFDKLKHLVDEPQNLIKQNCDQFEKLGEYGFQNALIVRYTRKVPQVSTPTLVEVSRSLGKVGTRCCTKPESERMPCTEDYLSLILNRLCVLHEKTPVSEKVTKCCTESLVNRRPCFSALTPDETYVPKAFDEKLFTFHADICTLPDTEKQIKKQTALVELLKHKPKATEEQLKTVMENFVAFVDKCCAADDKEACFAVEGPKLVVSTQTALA

In series [6] the test system is live primary human neutrophils. Nature of the series: HAB labeling of live human primary neutrophils. The class given is cell-based. The settings on record: 10 μM. The procedure, abridged:
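Neutrophils were purified from human blood: plasma removal, dextran sedimentation of red cells, then a 51–42% Percoll gradient. Remaining red cells were cleared with CD235a beads. Cells went into RPMI/10 mM Hepes at 2 × 10^6 per mL and adhered 20 min at room temperature in glass-bottom dishes. Medium was replaced with probe at 1, 5 or 10 μM in RPMI/Hepes, followed by live confocal fluorescence and DIC imaging.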

Series [7] has as its system zebrafish larvae. In words: Toxicity in live zebrafish larvae. The format is in vivo, zebrafish (Danio rerio). The settings on record: up to 48 h incubation.
In series [8] the test system is lymphocytes, monocytes, erythrocytes and thrombocytes (platelets). Nature of the series: HAB labeling of other human blood cell populations. The class given is cell-based. The settings on record: 10 μM, same conditions as purified neutrophils. An outline of the steps:
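PBMC were taken from the top layer of the Percoll gradient used for neutrophil purification. Live lymphocytes, erythrocytes, monocytes and thrombocytes were imaged by confocal fluorescence and DIC with probe at 10 μM, using the same settings as for the neutrophils.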

Series [9] can be described thus: log D7.4 partition coefficient, n-octanol / pH 7.4 PBS. The format is physicochemical. The settings on record: from log D7.4 values. The procedure, abridged: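 Partition coefficients were measured between n-octanol and pH 7.4 phosphate-buffered saline at 20 °C, alongside reference chalcones.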

Turning to `Nc1cccc2ccc(/C=C/C(=O)c3ccccc3)cc12` [Compound 6, (E)-3-(8-aminonaphthalen-2-yl)-1-phenylprop-2-en-1-one], the “solvatochromism Δmaxλem” value in series [1] is reported as about 140 nm.
Consider `COc1cc(/C=C/C(=O)c2ccc(Cl)cc2)ccc1O` [Compound 18, 4-hydroxy-3-methoxy-4′-chlorochalcone], for which the type of staining entry with zebrafish larvae [2] (100 μM, 72 hpf larvae) is on record as “interstitial histological labeling”. The “fluorescence of 18 alone in larvae” value in the series with zebrafish larvae [2] (100 μM, 72 hpf larvae, excitation 488 nm) is “green-yellow fluorescence”. In addition, the cytopermeability entry in the series on zebrafish larvae [2] (even at high concentration) is “not cytopermeable”. In the series on chemokine CXCL12a, the “biological effects as inhibitor of CXCL12a” value is “moderate biological effects” and the “fluorescent detection by GFP filters” value is on record as “not fluorescently detected”.
For `COC(=O)c1ccccc1C1c2ccc(N)cc2Oc2cc(N)ccc21` [Dihydrorhodamine 123], the “Histopermeability for live animal imaging” value (shortened to “Histopermeability”) in the series with neutrophil granules was “No (in vitro only)”.
In the case of `Nc1cccc2ccc(/C=C/C(=O)c3ccc(O)cc3)cc12` [HAB, (E)-3-(8-aminonaphthalen-2-yl)-1-(4-hydroxyphenyl)prop-2-en-1-one], the “compartment labeled within neutrophils” value in [3] (10 μM, 72 hpf larvae, confocal plus DIC) is given as “co-localize with neutrophil granules”. The “developmental stage at which labeling first appeared” value in series [3] (10 μM, 60 min, ventral tail of embryo) is given as 32 hpf. Besides, the co-localization with macrophages entry in series [3] (10 μM, Tg(mfap4:mCherry-F) 72 hpf larvae) was “did not co-localize”. For the same compound, in series [3] (10 μM, Tg(mpx:GAL4/UAS-E1b:nsfB-mCherry) 72 hpf larvae), the co-localization with neutrophils entry is reported as “perfectly colocalized with all neutrophils”. In addition, the “HAB labeling after or before formaldehyde fixation” value in series [3] (1 or 4% formaldehyde, two hours, room temperature) was “failed to detect HAB labeling”. Also, in series [4], the “basicity, fold lower than that of acidotropic amines” value was “about 10^5 fold”. For the same compound, the “labeling in myeloperoxidase knock-out larvae” value in the series with myeloperoxidase is “qualitatively and quantitatively indistinguishable from wild-type larvae”. In addition, the “microscopic visualization in C. elegans” value in the series with Caenorhabditis elegans is “could not be microscopically visualized”. Besides, in [5], the “bathochromic shift Δλem upon binding to BSA” value was found to be 133 nm and the “bathochromic shift Δλex upon binding to BSA” value was 60 nm. Further, in series [5] (excitation 420 nm, BSA 10 mg ml^–1, HAB 50 μM), the “fluorescence turn-on (FTO) upon binding to BSA” value is listed as 21.5. In [6], the “labeling of activated neutrophils” value was “intense labeling of cells at the level of subcellular granular structures” and the “labeling of non-activated neutrophils” value was “intense but diffuse fluorescent labeling”. For the same compound, the “toxicity of HAB” value in the series with zebrafish larvae [7] is given as “absence of toxicity”. In series [1] (toluene), the “fold higher quantum yield than 5-amino regioisomer 12” value is recorded as “ca. 20 fold”. Moreover, in series [1], the “solvatochromism Δmaxλem” value is listed as about 140 nm. Further, the “labeling of lymphocytes, monocytes, erythrocytes and thrombocytes” value in series [8] was “weakly to faintly labeled”. Besides, in series [9], the “fold more hydrophilic than 4′-deshydroxy congener 6” value is listed as 2 fold.
As to `Nc1cccc2c(=O)[nH][nH]c(=O)c12` [Luminol], the “Histopermeability” value in the series with neutrophil granules was “No (in vitro only)”.
For the compound `CC1(C)Nc2cccc3c(N=Nc4ccc(N=Nc5ccccc5)c5ccccc45)ccc(c23)N1` [Sudan Black B], the “Histopermeability” value with neutrophil granules is “No (FA fixation in vivo)”.
